In all, about 330,000 compounds went through this assay and about 780 (0.24%) were called active. This excerpt belongs to a sample that is enriched for actives. Unmarked numbers belong to inactive results.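 Rule for the calls: active = activation factor of at least 2 at 20 µM; inactive = the rest.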
Each compound was assayed on intestinal alkaline phosphatase [Mus musculus] (assay: mouse intestinal phosphatase enzyme activation – biochemical, luminescence, uHTS, primary screen (AID 2805)). Details: muIAP, CDP-Star luminescence, 30 min; at 10 µM; hits give high values; 1 = vehicle-only enzyme signal, 0 = enzyme-free wells.
Method in brief: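 Assay system: mouse IAP enzyme; Reagent: CDP-Star chemiluminescent phosphatase substrate; Compound: DMSO-dissolved test compounds; Incubation: 30 min, room temperature; Technique: luminescence from enzymatic CDP-Star hydrolysis; Controls: DMSO-only wells and no-enzyme negative control.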

| Structure (SMILES) | activation factor |
| --- | --- |
| CC(=O)Nc1cccc(C(=O)OCN2C(=O)c3ccccc3C2=O)c1 | 0.892 |
| O=C(C1=C[C@H](c2ccc(C(F)(F)F)cc2)C[C@H](OCc2ccc(CO)cc2)O1)N1CCN(Cc2ccccc2)CC1 | 1.05 |
| CCc1cccc(CC)c1NC(=S)NCc1ccc2[nH]c(C)cc2c1 | 1.06 |
| CC(C)S(=O)(=O)c1csc(NC(=O)Nc2ccc(Cl)cc2)c1Cl | 2.9 (active) |
| C=CCCC(=O)Nc1nc(C)c(-c2csc(Nc3ccc(Cl)cc3)n2)s1 | 0.878 |
| Cc1ccc(C)c(NC(=S)NNC(=S)Nc2ccc(C(C)C)cc2)c1 | 0.941 |
| O=C(Nc1ccc2c(c1)OCCO2)C(c1ccc(F)cc1)N1CCCCC1 (stereo not drawn) | 1.07 |
| COc1cccc(NC(=O)C2C(c3ccccc3)C2(Cl)Cl)c1 (stereo not drawn) | 2.76 (active) |
| Cc1cc(Cl)nc(NC(=O)Nc2cccc(Cl)c2)n1 | 0.931 |
| Cc1ccc(NC(=S)NCc2ccccc2Cl)c(C)c1 | 1.27 |
| O=C(CCc1ccc(S(=O)(=O)NC2CCCCC2)cc1)NCc1ccccc1 | 1.18 |
| C#CCOCCOCCOCCNc1nc(N2CCN(C(=O)Cn3cc(CCCCN)nn3)CC2)nc(N2CCN(C(=O)[C@H](CCCCN)n3cc(CCC(=O)O)nn3)CC2)n1 | 0.948 |
| COc1cccc(NC(=O)C2CCCN2C(=O)OCc2ccccc2)c1 (stereo not drawn) | 0.929 |
| Cc1ccc(C(=O)c2coc3ccc(O)c(CN(C)C)c23)cc1 | 1.09 |
| C[C@@H](O)c1nc2ccccc2n1N | 0.944 |
| O=C(Cn1cnc2ccccc2c1=O)NCC1COc2ccccc2O1 (stereo not drawn) | 0.99 |
| COc1ccccc1-c1nn(Cc2ccccc2)cc1C(=O)N1CCN(c2ncccn2)CC1 | 0.95 |
| O=C(COc1ccc(S(=O)(=O)N2CCOCC2)cc1Cl)N1CCOCC1 | 1.01 |
| O=C(NCc1cccnc1)c1cnc2ccccc2n1 | 0.965 |
| N#Cc1cnn2cc(CCN3CCOCC3)c(-c3ccc(F)cc3)nc12 | 0.899 |
| CC(CNC(=O)c1ccc(N)cc1)NC(=O)c1ccc(N)cc1 (stereo not drawn) | 1.09 |
| CN(c1cccc(NC(=O)Nc2ccc(Cl)cc2)c1)S(C)(=O)=O | 2.3 (active) |

| Structure (SMILES) | activation factor |
| --- | --- |
| Cc1cc(NC(=O)CCC(=O)N(CC(=O)NCC2CCCO2)c2ccccc2C)no1 (stereo not drawn) | 0.924 |
| CC[C@]12c3[nH]c4ccc(Cl)cc4c3CCN1C(=O)[C@@H](CC(=O)NCCCOC)C[C@@H]2C(=O)N1CCN(C(=O)C2CC2)CC1 | 0.995 |
| COc1cccc(-c2cccc(NC(=O)C3CCN(C4CCC4)CC3)c2)c1 | 1.01 |
| COC(=O)Cc1ccc(NC(=S)NCc2ccc(Cl)cc2)cc1 | 1.52 |
| S=C(NC1CCCCC1)NN1CCOCC1 | 0.975 |
| CC(C)c1cc(C(N)=O)c(NC(=O)c2cccc(COc3ccc(Br)cc3)c2)s1 | 0.925 |
| Cc1noc(C)c1S(=O)(=O)N(CC(=O)Nc1ccc2c(c1)OCCO2)c1ccc(C(C)C)cc1 | 2.03 (active) |
| Cc1ccc(NC(=O)COC(=O)C2CC2)cc1S(=O)(=O)N1CCOCC1 | 1.01 |
| Cc1ccc(C(=O)N/C(=C\c2cn(C)c3ccccc23)C(=O)N2CCN(C)CC2)cc1 | 0.969 |
| Cc1ccc(CN2CCC(n3nccc3NC(=O)CCCc3ccccc3)CC2)o1 | 1.09 |
| Cc1cc(C)cc(NC(=O)NC2CCCCCCC2)c1 | 4.34 (active) |
| COc1ccc(OC)c(NC(=O)c2ccc3c(c2)CCN3S(C)(=O)=O)c1 | 0.846 |
| O=C(NC1CCCC1)C1CCN(C(=O)Nc2cccc(Cl)c2)CC1 | 1.03 |
| Cc1cc(C)c(S(=O)(=O)c2ccccc2)c(OC(=O)c2c(F)cccc2Cl)n1 | 0.919 |
| S=C(NCC1COc2ccccc2O1)Nc1ccc(Br)cc1 (stereo not drawn) | 3.2 (active) |
| C#CCOCCOCCOCCNc1nc(N2CCN(C(=O)CCCCCCCCCCNC(=O)Cn3cc(CCCCCN)nn3)CC2)nc(N2CCN(C(=O)CCCCCCCCCCNC(=O)[C@H](CO)n3cc(CCCSC)nn3)CC2)n1 | 2.45 (active) |
| CC(C)c1nc(SCC(=O)NC(=O)NC(C)(C)C)n[nH]1 | 1 |
| Cc1ccc(C)c(CN2CCC(CNC(=O)Nc3ccc(C)c(F)c3)CC2)c1 | 4.63 (active) |
| Cc1cc(NC(=O)Nc2ccc(Cl)cc2)n(-c2ccccc2)n1 | 2.3 (active) |
| CN(c1ccccc1)S(=O)(=O)c1cccc(NC(=O)Cc2c(F)cccc2Cl)c1 | 2.3 (active) |
| COc1cccc(NC(=O)CN2CCN(CC(=O)Nc3ccccc3Cl)CC2)c1 | 0.978 |
| FC(F)(F)Oc1ccc(NC(=S)NCc2ccccc2)cc1 | 1.66 |

| Structure (SMILES) | activation factor |
| --- | --- |
| CC1(C)Cc2cccc(OCC(=O)N3CCN(c4ccc([N+](=O)[O-])cc4)CC3)c2O1 | 0.924 |
| N#Cc1c(C(F)(F)F)cc(-c2cccs2)nc1N1CCCCC1 | 1.01 |
| CCc1cc2c(=O)n(-c3ccccc3)c(SCC(=O)O)nc2s1 | 1.03 |
| O=C(CN1CCC(NC(=O)Nc2ccccc2)CC1)Nc1cccc([N+](=O)[O-])c1 | 1.02 |
| O=C(Nc1cnn(Cc2ccc(Cl)cc2)c1)C1CCCC1 | 0.956 |
| O=C(NCC1COc2ccccc2O1)C1(c2ccccc2)CCCC1 (stereo not drawn) | 1 |
| COc1cc(NC(=S)NCCSc2ccc(C)cc2)cc(OC)c1 | 2.86 (active) |
| CC(C)(C)NS(=O)(=O)c1ccc(NC(=O)NC2CCCCC2)cc1 | 1.7 |
| CN(C)S(=O)(=O)c1cccc(NC(=O)Cc2ccsc2)c1 | 1.06 |
| CCn1cc(CN2CCC(C(=O)Nc3cccc(-c4cccc(Cl)c4)c3)CC2)cn1 | 5.15 (active) |
| COc1ccc(CN2CCC(n3nccc3NC(=O)CCCc3ccccc3)CC2)cc1C | 2.47 (active) |
| COc1ccc(N(C)C(=O)C2CCN(S(=O)(=O)c3cccc4nsnc34)CC2)cc1 | 0.954 |
| Cc1c(Cl)cccc1NC(=S)NCc1ccc2c(c1)OCO2 | 1.41 |
| COc1cccc2c(C)c(C(=O)O)[nH]c12 | 0.981 |
| O=P(O)(CN1CCCCCC1)C1Cc2ccccc2C1 | 1.05 |
| CCC(=O)c1ccc(OCC(O)Cn2nc(C)c(C(C)=O)c2C)cc1 (stereo not drawn) | 0.903 |
| O=C(NCc1ccc2c(c1)OCO2)C12CC3CC(CC(C3)C1)C2 | 0.999 |
| CC(NC(=S)Nc1ccc(S(N)(=O)=O)cc1)c1ccc2c(c1)OCO2 (stereo not drawn) | 1.52 |
| CCCCCCC12CCC(C(=O)O)(CC1)CC2 | 1.01 |
| O=C(NCc1ccccc1)c1ccc(S(=O)(=O)Nc2cccc(C(F)(F)F)c2)cc1 | 0.856 |
| O=C(Nc1cccc(-c2cscn2)c1)C1CCN(Cc2ccsc2)CC1 | 1.47 |
| COc1ccc(-n2nc(C(=O)NCC(=O)N3CCN(c4ccccc4OC)CC3)c3ccccc3c2=O)c(OC)c1 | 1.03 |

| Structure (SMILES) | activation factor |
| --- | --- |
| CC(=O)c1cccc(NC(=O)N2CCCC2C(=O)NCCC(C)C)c1 (stereo not drawn) | 0.988 |
| CCn1cc(CN2CCC(n3nccc3NC(=O)CCCc3ccccc3)CC2)c(C)n1 | 1.22 |
| COc1cc(CN2CCC(n3nccc3NC(=O)CCCc3ccccc3)CC2)ccc1O | 1.47 |
| CC(C)c1ccc(NC(=S)NC2CC3C=CC2C3)cc1 (stereo not drawn) | 2.76 (active) |
| CCN(CC)N=Nc1cccc(NC(C)=O)c1 | 0.943 |
| C/C(CC(=O)Nc1cccc(F)c1)=N\NC(=O)C(=O)NC1CCCCC1 | 0.807 |
| Cc1cccc(NC(=O)Nc2cccc(Oc3c(F)c(F)c(F)c(F)c3F)c2)c1 | 3.37 (active) |
| CS/C(=C\C(=O)c1ccco1)Nc1ccccc1Cl | 0.883 |
| O=C(O)c1cc(S(=O)(=O)Nc2ccc3cn[nH]c3c2)ccc1Br | 0.965 |
| Cc1cccc(C)c1NC(=O)C1(N(C(=O)c2ccccn2)c2ccc(O)cc2)CCCCC1 | 1.01 |
| C#CCOCCOCCOCCNc1nc(N2CCN(C(=O)[C@H](CCCN=C(N)N)n3cc(C(N)[C@@H](C)CC)nn3)CC2)nc(N2CCN(C(=O)[C@H](CO)n3cc([C@@H](N)C(C)C)nn3)CC2)n1 (stereo partly drawn) | 0.988 |
| CC(=O)N(CC(O)CO)c1c(I)c(C(=O)NCC(O)CO)c(I)c(C(=O)NCC(O)CO)c1I (stereo not drawn) | 1.05 |
| O=C(Cn1ncc2c3ccccc3n(Cc3ccccc3)c2c1=O)NCCCN1CCOCC1 | 0.993 |
| CC(NC(=S)Nc1ccccc1)C1COc2ccccc2O1 (stereo not drawn) | 1.67 |
| C#CCOCCOCCOCCNc1nc(N2CCN(C(=O)[C@H](C(C)C)n3cc(CCO)nn3)CC2)nc(N2CCN(C(=O)[C@H]([C@@H](C)CC)n3cc(CCCN=C(N)N)nn3)CC2)n1 | 1 |
| S=C(NCCCc1ccccc1)Nc1ccc(Br)cc1 | 2.09 (active) |
| CCOC(=O)c1cccc(NC(=O)CN(c2ccc(C)cc2)S(=O)(=O)c2c(C)noc2C)c1 | 1.37 |
| O=C(Nc1cccc(-c2cccc(Cl)c2)c1)C1CCN(C2CCC2)CC1 | 6.17 (active) |
| c1ccc(CCN2CN=C(Nc3nc4ccccc4o3)NC2)cc1 | 0.958 |
| Cc1cccc(NC(=S)Nc2ccc(Cl)c(Cl)c2)c1 | 1.16 |
| COCCNC(=O)CCCN1C(=O)c2ccccc2Sc2ncccc21 | 1.03 |
| CN(CC(=O)N1CCN(c2ccccc2)CC1)S(=O)(=O)c1cccs1 | 0.929 |
